ChEMBL document CHEMBL3351648, “Synthesis and pharmacological evaluation of 6-aminonicotinic acid analogues as novel GABA(A) receptor agonists” (Eur J Med Chem, 2014)
Blank lines part the entries; values can stand above or below the compound they belong to. Calls of active or inactive are those of the source. The rule behind the calls is not given here.

Tests used:
[1] = biological target: GABA-A receptor; anion channel; test: Displacement of [3H]muscimol from GABAA receptor in SPRD rat brain synaptic membranes by scintillation counting method; type: cell membranes
Outline: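 Rat synaptic membranes were thawed, homogenized in ice-cold 50 mM Tris-HCl pH 7.4, and spun at 48,000g for 10 min at 4 °C, with the wash repeated four times. Incubation was with 5 nM [3H]muscimol (final) and varying test concentrations for 60 min at 0 °C, then GF/C filtration and scintillation counting.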

[2] = biological target: T1, GABA-A receptor; alpha-1/beta-2/gamma-2 (Homo sapiens, UniProt P14867+P18507+P47870); test: (§1) Agonist activity at human GABAAalpha1beta2gamma2S receptor expressed in tsA-201cells by FLIPR membrane potential blue assay; conditions: read-out: EC50
T1 sequence (P14867 whole entry): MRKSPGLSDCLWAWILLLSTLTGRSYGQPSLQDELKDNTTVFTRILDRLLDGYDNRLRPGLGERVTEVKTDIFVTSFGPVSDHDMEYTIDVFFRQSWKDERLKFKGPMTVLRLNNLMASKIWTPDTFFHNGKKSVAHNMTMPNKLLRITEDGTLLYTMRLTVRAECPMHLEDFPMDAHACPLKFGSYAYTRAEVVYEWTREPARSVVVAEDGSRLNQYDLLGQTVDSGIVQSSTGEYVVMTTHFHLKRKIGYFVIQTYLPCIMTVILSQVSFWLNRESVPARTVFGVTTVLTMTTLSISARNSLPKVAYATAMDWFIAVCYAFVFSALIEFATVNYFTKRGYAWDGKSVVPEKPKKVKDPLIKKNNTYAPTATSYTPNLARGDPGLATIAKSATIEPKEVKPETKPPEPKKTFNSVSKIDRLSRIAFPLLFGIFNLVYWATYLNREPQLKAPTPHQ
T1 sequence (P47870 whole entry): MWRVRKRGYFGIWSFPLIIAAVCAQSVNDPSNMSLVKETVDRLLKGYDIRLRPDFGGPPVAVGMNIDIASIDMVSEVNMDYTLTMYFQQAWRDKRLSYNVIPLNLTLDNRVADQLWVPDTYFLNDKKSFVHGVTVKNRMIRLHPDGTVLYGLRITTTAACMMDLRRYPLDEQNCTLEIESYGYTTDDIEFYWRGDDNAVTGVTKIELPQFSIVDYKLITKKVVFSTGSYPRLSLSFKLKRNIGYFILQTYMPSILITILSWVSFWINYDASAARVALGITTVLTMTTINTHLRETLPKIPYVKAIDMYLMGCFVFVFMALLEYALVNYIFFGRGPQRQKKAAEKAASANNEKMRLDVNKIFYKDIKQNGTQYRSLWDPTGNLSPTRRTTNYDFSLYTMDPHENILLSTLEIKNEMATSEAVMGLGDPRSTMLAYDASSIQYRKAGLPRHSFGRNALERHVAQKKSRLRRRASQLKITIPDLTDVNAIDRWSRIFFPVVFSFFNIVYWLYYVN
T1 sequence (P18507 whole entry): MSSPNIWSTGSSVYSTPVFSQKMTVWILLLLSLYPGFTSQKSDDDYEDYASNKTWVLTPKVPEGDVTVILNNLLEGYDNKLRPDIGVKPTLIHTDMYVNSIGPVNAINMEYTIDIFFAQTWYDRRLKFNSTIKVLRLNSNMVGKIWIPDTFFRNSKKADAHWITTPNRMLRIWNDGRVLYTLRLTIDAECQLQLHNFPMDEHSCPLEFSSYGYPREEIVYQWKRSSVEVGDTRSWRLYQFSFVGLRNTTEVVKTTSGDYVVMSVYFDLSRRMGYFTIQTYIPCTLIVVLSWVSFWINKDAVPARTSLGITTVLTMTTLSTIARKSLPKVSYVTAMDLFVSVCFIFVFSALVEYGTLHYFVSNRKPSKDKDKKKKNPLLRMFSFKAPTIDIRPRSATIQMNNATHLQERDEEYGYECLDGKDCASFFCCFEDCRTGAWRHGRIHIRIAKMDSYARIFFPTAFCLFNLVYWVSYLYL
Outline: (§2)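 tsA201 cells (8×10^5 per 6 cm dish) were transfected with α1, α2, α3 or α5 plus β2 and γ2S cDNAs (1:1:3), or with ρ1 alone. Next day cells were replated into poly-D-lysine 96-well plates. After 16–24 h they were washed with Krebs buffer pH 7.4, given membrane-potential dye, held 30 min at 37 °C, and read at 560 nm emission. Concentration-response curves used ΔFU before versus after agonist; duplicates were run ≥3 times.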

[3] = biological target: T2, Gamma-aminobutyric acid receptor subunit rho-1 (Homo sapiens, UniProt P24046); test: Agonist activity at human GABAA rho1 expressed in tsA-201cells by FLIPR membrane potential blue assay; outline: as §2
T2 sequence (P24046 whole entry): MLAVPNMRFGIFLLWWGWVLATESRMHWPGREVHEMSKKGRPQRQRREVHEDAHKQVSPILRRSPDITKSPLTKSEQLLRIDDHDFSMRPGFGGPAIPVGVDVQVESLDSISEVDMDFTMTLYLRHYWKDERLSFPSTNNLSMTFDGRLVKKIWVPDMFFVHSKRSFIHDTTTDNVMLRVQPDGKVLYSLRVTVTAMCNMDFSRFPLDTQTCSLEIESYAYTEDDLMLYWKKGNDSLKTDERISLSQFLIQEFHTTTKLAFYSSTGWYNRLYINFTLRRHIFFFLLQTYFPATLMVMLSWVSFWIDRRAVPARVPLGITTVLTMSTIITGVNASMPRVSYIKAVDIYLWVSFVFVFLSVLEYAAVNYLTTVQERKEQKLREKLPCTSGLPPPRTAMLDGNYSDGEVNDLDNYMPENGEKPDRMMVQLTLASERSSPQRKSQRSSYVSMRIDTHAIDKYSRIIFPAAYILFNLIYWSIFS

[4] = biological target: T3, GABA A receptor alpha-2/beta-2/gamma-2 (Homo sapiens, UniProt P18507+P47869+P47870); test: Agonist activity at human GABAAalpha2beta2gamma2S receptor expressed in tsA-201cells by FLIPR membrane potential blue assay; outline: as §2
T3 sequence (P47870 whole entry): T1 sequence (P47870 whole entry)
T3 sequence (P18507 whole entry): T1 sequence (P18507 whole entry)
T3 sequence (P47869 whole entry): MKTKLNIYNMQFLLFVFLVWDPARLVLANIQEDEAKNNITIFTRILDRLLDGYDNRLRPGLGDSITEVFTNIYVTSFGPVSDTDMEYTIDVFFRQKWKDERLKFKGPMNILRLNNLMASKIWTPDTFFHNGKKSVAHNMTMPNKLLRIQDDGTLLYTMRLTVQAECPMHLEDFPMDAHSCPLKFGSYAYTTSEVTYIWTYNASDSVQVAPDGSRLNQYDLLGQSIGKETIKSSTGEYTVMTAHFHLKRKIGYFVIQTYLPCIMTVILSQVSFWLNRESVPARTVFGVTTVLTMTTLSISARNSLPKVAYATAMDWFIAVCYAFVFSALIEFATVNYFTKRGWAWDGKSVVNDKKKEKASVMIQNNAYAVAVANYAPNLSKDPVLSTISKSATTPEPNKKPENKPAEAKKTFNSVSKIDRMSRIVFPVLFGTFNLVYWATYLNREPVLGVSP

[5] = biological target: GABA A receptor alpha-2/beta-2/gamma-2 (Homo sapiens) (UniProt P47870+P18507+P47869); test: Agonist activity at human GABAAalpha2beta2gamma2S receptor expressed in tsA-201cells by FLIPR membrane potential blue assay relative to GABA
[6] = biological target: T4, GABA A receptor alpha-3/beta-2/gamma-2 (Homo sapiens, UniProt P18507+P34903+P47870); test: Agonist activity at human GABAAalpha3beta2gamma2S receptor expressed in tsA-201cells by FLIPR membrane potential blue assay; outline: as §2
T4 sequence (P47870 whole entry): T1 sequence (P47870 whole entry)
T4 sequence (P18507 whole entry): T1 sequence (P18507 whole entry)
T4 sequence (P34903 whole entry): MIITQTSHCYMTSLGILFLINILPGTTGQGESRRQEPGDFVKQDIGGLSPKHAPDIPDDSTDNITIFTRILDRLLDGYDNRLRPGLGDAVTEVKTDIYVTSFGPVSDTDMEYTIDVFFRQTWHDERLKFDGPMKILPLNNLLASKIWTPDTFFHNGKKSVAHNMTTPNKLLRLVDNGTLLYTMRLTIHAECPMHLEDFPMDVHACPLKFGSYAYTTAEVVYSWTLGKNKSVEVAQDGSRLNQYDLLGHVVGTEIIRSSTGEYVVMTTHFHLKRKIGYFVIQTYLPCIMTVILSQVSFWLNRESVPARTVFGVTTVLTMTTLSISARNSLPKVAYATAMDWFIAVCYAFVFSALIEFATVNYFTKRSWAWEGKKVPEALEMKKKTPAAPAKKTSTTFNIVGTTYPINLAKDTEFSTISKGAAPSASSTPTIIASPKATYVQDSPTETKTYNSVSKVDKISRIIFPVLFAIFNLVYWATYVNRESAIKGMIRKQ

[7] = biological target: GABA A receptor alpha-3/beta-2/gamma-2 (Homo sapiens) (UniProt P47870+P18507+P34903); test: Agonist activity at human GABAAalpha3beta2gamma2S receptor expressed in tsA-201cells by FLIPR membrane potential blue assay relative to GABA
[8] = Agonist activity at human GABAAalpha5beta2gamma2S receptor expressed in tsA-201cells by FLIPR membrane potential blue assay; type: cell membranes
tsA-201 = test: Agonist activity at human GABAAalpha5beta2gamma2S receptor expressed in tsA-201cells by FLIPR membrane potential blue assay relative to GABA
[9] = biological target: T2, Gamma-aminobutyric acid receptor subunit rho-1; test: Agonist activity at human GABAA rho1 expressed in tsA-201cells by FLIPR membrane potential blue assay relative to GABA
[10] = Dissociation constant, pKa of the compound by diode array detector method; type: physicochemical
Outline: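 pKa was determined by titration in methanol cosolvent at 23–48%, with three titrations per compound. An in-line diode-array detector recorded UV-Vis spectra, and the titration was mapped against the spectra of the protonated and unprotonated species.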

[11] = biological target: T5, GABA-A receptor; alpha-1/beta-2/gamma-2 (Homo sapiens, UniProt P14867+P47870+P18507); test: as §1; conditions: tsa-201; outline: as §2
T5 sequence (P14867 whole entry): T1 sequence (P14867 whole entry)
T5 sequence (P47870 whole entry): T1 sequence (P47870 whole entry)
T5 sequence (P18507 whole entry): T1 sequence (P18507 whole entry)

[12] = biological target: GABA-A receptor; alpha-1/beta-2/gamma-2 (Homo sapiens) (UniProt P14867+P47870+P18507); test: Agonist activity at human GABAAalpha1beta2gamma2S receptor expressed in tsA-201cells at 1 mM by FLIPR membrane potential blue assay; type: cell-based
Outline: (§3)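 Transfected tsA201 cells (α1β2γ2S or ρ1) were loaded with membrane-potential dye in Krebs buffer pH 7.4 for 30 min at 37 °C. Compound was applied at a single 1 mM concentration. Response was read as fluorescence change at 560 nm emission before versus after addition, in duplicate on ≥3 occasions.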

[13] = biological target: T2, Gamma-aminobutyric acid receptor subunit rho-1; test: Agonist activity at human GABAA rho1 expressed in tsA-201cells at 1 mM by FLIPR membrane potential blue assay; type: cell-based; outline: as §3

- Ki [1]: 0.055 µM
- EC50 [2]: 11 µM
- EC50 ([3]; read-out: EC50): 39 µM
- EC50 [4]: 4.5 µM
- Rmax [5]: 95%
- EC50 [6]: 5.6 µM
- Rmax [7]: 91%
- EC50 [8]: 0.78 µM
- pEC50 [8]: 6.1
- Rmax (tsA-201): 101%
- Rmax [9]: 85%
Structure (SMILES): O=C(O)C1=CCNCC1 [ISOGUVACINE]

- Ki [1]: > 100 µM
Structure (SMILES): Nc1cc(-c2ccccc2)c(C(=O)O)cn1

- Ki [1]: > 100 µM
Structure (SMILES): Nc1ncccc1C(=O)O

- Ki [1]: 0.54 µM
- EC50 [2]: 14 µM
- EC50 ([3]; read-out: EC50): 8.1 µM
- EC50 ([3]; read-out: pEC50 (converted)): 1.58 µM
- pKa [10]: 12.7
- EC50 [4]: 9.4 µM
- Rmax [5]: 91%
- EC50 [6]: 19 µM
- Rmax [7]: 85%
- EC50 [8]: 2.1 µM
- pEC50 [8]: 5.68
- Rmax (tsA-201): 113%
- Rmax [9]: 55%
Structure (SMILES): NC1=NCC(C(=O)O)CN1 (stereo not given)

- Ki [1]: > 100 µM
- pKa [10]: 1.4
Structure (SMILES): O=C(O)c1cncnc1

- Ki [1]: > 100 µM
Structure (SMILES): CNc1ccc(C(=O)O)cn1

Structure (SMILES): CCCCc1cc(N)ncc1C(=O)O
- Ki [1]: 24 µM
- EC50 [2]: > 1000 µM
- pEC50 [11]: < 3
- EC50 ([3]; read-out: EC50): > 1000 µM
- pEC50 ([3]; tsa-201): < 3

- Ki [1]: 1.4 µM
- EC50 [11]: Active
- EC50 ([3]; tsa-201): Active
Structure (SMILES): Cc1nc(N)ccc1C(=O)O

Structure (SMILES): CCCCc1nc(N)ccc1C(=O)O
- Ki [1]: 7.1 µM
- EC50 [2]: > 1000 µM
- pEC50 [11]: < 3
- EC50 ([3]; read-out: EC50): > 1000 µM
- pEC50 ([3]; tsa-201): < 3

- Ki [1]: > 100 µM
Structure (SMILES): Cc1cc(C(=O)O)cnc1N

- Ki [1]: > 100 µM
Structure (SMILES): Nc1ncc(C(=O)O)cc1I

- Ki [1]: > 100 µM
Structure (SMILES): Nc1ccc(C(=O)O)c(-c2ccccc2)n1

- Ki [1]: 0.51 µM
- EC50 [11]: Active
- Rmax [12]: 66%
- EC50 ([3]; tsa-201): Active
- Activity [13]: Active
- EC50 [4]: 24 µM
- Rmax [5]: 85%
- EC50 [6]: 17 µM
- Rmax [7]: 85%
- EC50 [8]: 2.8 µM
- pEC50 [8]: 5.54
- Rmax (tsA-201): 115%
- Rmax [9]: inactive
Structure (SMILES): O=C(O)C1CCNCC1 [ISONIPECOTIC ACID]

- Ki [1]: > 100 µM
Structure (SMILES): CCc1cc(C(=O)O)cnc1N

- Ki [1]: > 100 µM
Structure (SMILES): Nc1cccc(CC(=O)O)n1
